In publication PMC9401589 (Chembiochem, 2022):
Entries after “also recorded” stand apart in the source; their conditions may differ. Where two headings read alike, the source gives them in different places.

Legend:
[1] = test system: Anabaena variabilis ATCC 29413; assay: Bioactivity assay: growth of A. variabilis in presence of compound; type: cell-based; conditions: for growth inhibition / bioactivity towards A. variabilis: 4 days of cultivation; for cell density (chlorophyll a content) compared to control: 250 μM, four-day cultivation; for concentration at which an effect on growth was visible: after 4 days of cultivation, tested 5-250 µM
In short: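 A. variabilis cultured in suspension with test compound at 250 μM for four days. Chlorophyll a content was then measured as the indicator of cell density and compared with untreated control cultures. Cultures were also inspected visually for growth.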

[2] = test system: A. variabilis; assay: Uptake assay: decrease of compound in supernatant of A. variabilis cultures; type: cell-based, Anabaena variabilis; conditions: 250 μM applied; for change of compound amount in supernatant: over 48 h
[3] = test system: DAHP accumulation in A. variabilis cells; assay: DAHP accumulation in treated A. variabilis cells; type: cell-based, Anabaena variabilis; conditions: 250 μM, after 5 h of cultivation
In short: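 Anabaena variabilis cells were cultivated for 5 h with 250 μM test compound, alongside untreated control cells. Treated cells were then examined for intracellular DAHP accumulation as an in vivo sign of DHQS inhibition in the shikimate pathway.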

[4] = test system: A. thaliana seedlings; assay: Seedling growth of A. thaliana; type: in vivo, Arabidopsis thaliana; conditions: 7 days after germination, compared to control
In short: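 A. thaliana seedlings were grown with or without test compound and scored 7 days after germination for seedling morphology and root length (n≥18 seedlings). Each treatment was compared with the control by unpaired t-test.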

[5] = biological target: T1, dehydroquinate synthase of Arabidopsis thaliana (AtDHQS) (Arabidopsis thaliana, UniProt Q8VYV7); assay: DHQS activity assay; type: biochemical
T1 sequence (Q8VYV7 59-442): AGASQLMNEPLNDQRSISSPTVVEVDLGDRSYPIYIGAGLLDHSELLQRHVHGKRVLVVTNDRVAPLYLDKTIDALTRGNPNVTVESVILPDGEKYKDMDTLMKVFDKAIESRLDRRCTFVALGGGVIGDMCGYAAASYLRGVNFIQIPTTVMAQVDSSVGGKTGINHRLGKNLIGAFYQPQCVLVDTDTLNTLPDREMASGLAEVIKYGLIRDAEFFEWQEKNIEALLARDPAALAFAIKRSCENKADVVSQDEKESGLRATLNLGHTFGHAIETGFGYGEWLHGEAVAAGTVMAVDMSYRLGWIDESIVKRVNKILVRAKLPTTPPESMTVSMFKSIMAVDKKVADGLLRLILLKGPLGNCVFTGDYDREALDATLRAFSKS

[6] = Quantification of compound in plant material via GC-MS; type: in vivo, Arabidopsis thaliana
[7] = biological target: T2, DHQS from A. variabilis (AvDHQS) (Trichormus variabilis, UniProt Q3M4V2); assay: DHQS activity assay with A. variabilis enzyme; type: biochemical, Anabaena variabilis
T2 sequence (Q3M4V2 1-363): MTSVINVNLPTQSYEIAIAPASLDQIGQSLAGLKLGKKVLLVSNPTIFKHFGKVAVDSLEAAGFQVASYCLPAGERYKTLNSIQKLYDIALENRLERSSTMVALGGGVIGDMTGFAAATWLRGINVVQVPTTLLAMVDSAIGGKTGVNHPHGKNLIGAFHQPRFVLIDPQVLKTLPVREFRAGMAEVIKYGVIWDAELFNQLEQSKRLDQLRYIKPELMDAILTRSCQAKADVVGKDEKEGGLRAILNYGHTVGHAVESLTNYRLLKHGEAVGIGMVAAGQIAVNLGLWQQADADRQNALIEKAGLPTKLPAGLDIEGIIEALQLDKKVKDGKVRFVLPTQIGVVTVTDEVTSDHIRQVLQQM

[8] = test system: fish; conditions: fish ref 2, 4; cited from earlier work

Structure (SMILES) | growth inhibition / bioactivity towards A. variabilis [1] | change of compound amount in supernatant [2] | DAHP accumulation [3] | effect on seedling growth / root length [4] | cell density (chlorophyll a content) compared to control [1] | concentration at which an effect on growth was visible [1] [µM] | other results
C[C@@H](O)[C@H](F)[C@@H](O)[C@H](O)C(=O)CO [5,7dd5FIh (3)] | nor in growth inhibition | depletion | only very small amounts; also recorded: neither result in DAHP accumulation | no statistical significant differences | – | – | –
O=C(CO)[C@@H](O)[C@H](O)[C@H](O)[C@H](O)CF [7d7FSh (2)] | inhibited growth | best among all tested compounds | significantly higher amounts; also recorded: significantly elevated compared to 7dSh (1) | significantly affected the growth and morphology; also recorded: inhibited growth | significantly reduced | 100 | IC50 [5]: 200 µM; initially applied compound retrieved in the supernatant ([2]; after 24 h): none; medium concentration leading to saturation of intracellular accumulation ([6]; 7 d old seedlings): 130 µM; accumulation / import into Arabidopsis seedlings ([6]; seedlings germinated on media with 7d7FSh (130 or 260 µM)): comparable range to 7dSh (1)
C[C@@H]1O[C@](O)(CO)[C@@H](O)[C@H](O)[C@H]1O [7dGh (5)] | nor inhibitory impact on cell growth | slight decrease; also recorded: small decrease | only very small amounts; also recorded: neither DAHP accumulation | no statistical significant differences | – | – | relative activity in relation to 7dSh (1) (ratio of IC50 values) ([5]; IC50 7dSh : IC50 derivative, same enzyme series): ≈ 0.3
C[C@@H](O)[C@@H](O)[C@@H](O)[C@H](O)C(=O)CO [7dSh (1), 7‐deoxy‐sedoheptulose] | – | – | significantly higher amounts | significantly affected the growth and morphology | significantly reduced | 5 | IC50 ([5]; IC50, AtDHQS, series [b] enzyme preparation): 85.5 µM; IC50 ([5]; IC50-value against isolated AtDHQS enzyme, range over both enzyme preparations): 85.5 to 144 µM; IC50 ([5]; IC50 of AtDHQS, approximate, as printed in discussion): ~100 µM; IC50 [7]: 23.3 µM; amount of initially applied substance detected in the supernatant ([2]; after 48 h, ESI-MS): about 50%; cytotoxic effects [8]: little
O=C(CO)[C@@H](O)[C@H](O)[C@H](O)[C@H](O)CO [Sedoheptulose, reference compound] | – | – | – | – | – | – | inhibitory effect on AtDHQS [5]: no inhibitory effect; IC50 ([5]; AtDHQS, series [a] enzyme preparation, 2.5 µM substrate, 2 nM enzyme, 29 °C): > 1000 µM
